# Most compounds without a hit are left out; they make up all but 2.6% or so of the library.
# SIAE primary: human SIAE inhibitors, primary screen, biochemical, fluorescence polarization, FP-Rh probe, 1536-well HTS; AID 1053197, 2014; Sialate O-acetylesterase (Homo sapiens), Q9HAT2; 0.69% of 370,000 active; SIAE FP-Rh probe binding; inhibition, % at 9.66 µM;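 active = inhibition above a cutoff: mean of compounds within the control limits plus 3 SD of those, cut at about 17% in these data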;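 also: 0% = plate median of compound wells and 100% = probe without SIAE protein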
# HTRA1 inhibitor: HTRA1 serine protease inhibitors, primary screen, biochemical, fluorescence polarization, HTS; Q92743; recombinant HTRA1, FP-rhodamine activity-based probe; inhibition, % at 5.96 µM; 0.5% of 340,000 active; AID 504803, 2011; in the data active = inhibition above about 36%;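 also: 0% = enzyme with DMSO and 100% = wells lacking enzyme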
# PRMT1 FP inh: PRMT1 methyltransferase inhibitors, primary screen, biochemical, fluorescence polarization | Protein arginine N-methyltransferase 1 (Homo sapiens), Q99873 | recombinant PRMT1, activity-based probe fluorescence polarization | inhibition, % at 2.79 µM | 1.3% of 370,000 active | AID 652257, 2013;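 active = inhibition above about 21% made by adding two undisclosed values, limit read from the data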
# TCR-CD3 inh: inhibitors of human TCR-CD3 interaction, primary screen, biochemical, fluorescence, TAMRA-labeled TCR probe | T-cell receptor (TCR) | inhibition, % at 9.4 µM | 0.37% of 360,000 active; in the data active = inhibition above about 19%;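 also: recombinant mutant TCR 2C K166C tagged with TAMRA read by polarization; 0% = receptor in buffer alone and 100% = receptor with positive control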
# ABHD4 inh: ABHD4 inhibitors, primary screen, biochemical, fluorescence polarization, mouse | (Lyso)-N-acylphosphatidylethanolamine lipase (Mus musculus), Q8VD66 | purified mABHD4, FP-Rh probe fluorescence polarization | inhibition, % at 8.92 µM | 0.54% of 370,000 active | AID 720543, 2013;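 active = inhibition exceeding the mean over every tested compound plus 3 SD, cut at about 30% in these data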;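 also: 0% = plate median of compound wells and 100% = S159A mutant with DMSO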
# Target sequence (Q8VD66 whole entry, looked up): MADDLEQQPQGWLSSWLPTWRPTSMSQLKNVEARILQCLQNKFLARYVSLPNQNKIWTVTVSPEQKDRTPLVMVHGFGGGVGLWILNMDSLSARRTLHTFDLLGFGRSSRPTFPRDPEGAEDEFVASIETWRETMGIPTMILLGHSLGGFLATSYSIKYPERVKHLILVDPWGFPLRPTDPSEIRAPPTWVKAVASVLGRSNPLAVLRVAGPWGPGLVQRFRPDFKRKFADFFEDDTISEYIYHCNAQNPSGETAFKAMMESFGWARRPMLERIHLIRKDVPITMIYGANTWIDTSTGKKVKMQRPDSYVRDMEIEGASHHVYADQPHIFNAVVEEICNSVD
#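 Test system: mABHD4 protein | Buffer or medium: HEPES pH 7.0 buffer, 150 mM NaCl, 0.01% Pluronic F-127 | Probe or stimulus: FP-Rh fluorescent activity-based probe, added after compound pre-incubation | Timing: Pre-incubation 45 min, probe exposure 60 min, at 25 °C | Technique: Fluorescence polarization, excitation 525 nm, emission 598 nm, BODIPY TMR filters | Repeats: Single well per compound (singlicate)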
# mABHD4 conf: ABHD4 inhibitors, retest, confirmation, biochemical, fluorescence polarization, mouse. shares compounds with ABHD4 inh. purified mABHD4, FP-Rh probe fluorescence polarization. inhibition, % at 8.92 µM. 55% of 1,800 active. AID 720658, 2013;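 active = mean inhibition across replicates above the hit cutoff set in the primary screen, cut at about 30% in these data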;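 also: 0% = wild-type ABHD4 with DMSO and 100% = catalytically dead S159A mutant with DMSO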
# * hit, by the source's call; · = no result given.
SMILES,SIAE primary,HTRA1 inhibitor,PRMT1 FP inh,TCR-CD3 inh,ABHD4 inh,mABHD4 conf
Cc1nn(CC(=O)NCC(C)c2ccccc2)c(=O)c2cc(-c3ccccc3)nn12 (stereo unspecified),5,-1,-1,5,9,·
CCCCN1C(=O)/C(=C/C=C2\SCCN2C)SC1=S,6,11,-46,-14,33*,20
Cc1ccc(Nc2ccc(C(=O)O)cc2[N+](=O)[O-])cc1,-2,4,7,-13,30*,55*
N=C1S/C(=C\c2ccc(-c3ccccc3C(=O)O)o2)C(=O)N1c1ccc2c(c1)OCO2,-2,8,6,0,49*,63*
Cc1ccccc1-c1nnc2n1N=C(c1ccc(O)c(O)c1)CS2,14,·,14,·,32*,21
CCc1nc2ccc(C(=O)Nc3cc(-c4ccccc4)ccc3OC)cn2c1N(CC)Cc1cccc(Br)c1,2,·,-2,2,31*,27
COC(=O)C1=C(C)N(C)C(=NCc2ccc3c(c2)OCO3)NC1c1cccc(F)c1 (stereo unspecified),2,·,-6,4,-3,·
CCNC(=S)N/N=C(\C)c1cc2ccccc2o1,5,-6,1,-2,-1,·
CCOc1ccc(S(=O)(=O)N2CCOCC2)cc1NC(=O)c1ccc(N2CCCC2=O)cc1,-12,8,4,-2,-4,·
Cc1ccccc1NC(=O)Cc1nc(COC(=O)c2cc([N+](=O)[O-])ccc2N)cs1,-12,-16,1,-2,62*,126*
CCCCNC(=O)Cn1cnc2c(cnn2-c2ccc(C)cc2)c1=O,4,-2,-1,3,-1,·
O=C(C(=O)N1CCC(CNS(=O)(=O)c2cccc3ccccc23)CC1)c1cccs1,-4,·,3,4,-2,·
Cc1cccc(CN2[C@H](CO)C=CS2(=O)=O)c1,-5,·,-2,3,3,·
CCSC1=N/C(=C\c2ccc(-c3ccccc3[N+](=O)[O-])o2)C(=O)S1,11,14,15,-3,37*,16
COC(=O)COc1ccc(S(=O)(=O)Nc2ccc3c(c2)OCCO3)cc1C,5,8,4,2,4,·
Nc1[nH]c(C(=O)c2ccccc2)c(-c2ccc3c(c2)OCO3)c1C(=O)NCCc1c[nH]c2ccccc12,13,·,-3,3,33*,39*
CCCCn1c(N)c(N(CCOC)C(=O)C2CCN(C(=O)c3ccc(F)cc3)CC2)c(=O)[nH]c1=O,9,-2,3,1,31*,4
CCC(C)NC(=S)N(Cc1cc2cc(C)ccc2n2nnnc12)CC(C)(C)NC(C)C (stereo unspecified),1,4,6,-3,-17,·
O=C(CN1C(=O)/C(=C2\SC(=S)N(CCS(=O)(=O)O)C2=O)c2ccccc21)Nc1cccc(Br)c1,-3,-39,19,9,67*,83*
Cc1cc2c(NC(=O)Nc3ccc(C(F)(F)F)cc3)cccc2nn1,-25,35,-1,6,109*,-101
COc1ccc(NC(=O)c2ccccc2NC(=O)NC2CCCCC2)cc1,-8,-8,-2,6,47*,-7
CCN(CC)C(=O)c1sc2nc(Cc3ccccc3)[nH]c(=O)c2c1C,-6,-14,1,6,37*,40*
CCCCCCC(=O)Nc1nc(C)c(-c2csc(Nc3cc(OC)ccc3OC)n2)s1,11,16,2,6,34*,49*
CCCSc1nc2sc3c(c2c(=O)[nH]1)CCN(Cc1ccccc1)C3,·,-15,·,·,·,·
COc1cccc(CNc2nc3cc(-c4cnn(Cc5ccccc5)c4)sc3c(=O)n2C)c1,-42,·,10,-10,-79,·
SMILES,SIAE primary,HTRA1 inhibitor,PRMT1 FP inh,TCR-CD3 inh,ABHD4 inh,mABHD4 conf
CC(OC(=O)CCC(=O)c1cccs1)C(=O)NC1CCCCC1C (stereo unspecified),-5,1,-1,1,2,·
O=[N+]([O-])c1cccc(/C=N/Nc2nc(NCc3ccccc3)nc(N3CCOCC3)n2)c1,2,1,-1,12,47*,-10
O=S1(=O)CC(N2CCCC2)CN1Cc1cn(Cc2cccc(Cl)c2)nn1 (stereo unspecified),-2,·,-7,0,2,·
COc1ccc2nc(NC(=O)Nc3cccc4ccccc34)sc2c1,-1,-2,-1,-3,30*,-1
CCOC(=O)c1c(CSc2ccsc2)n(C)c2cc(Br)c(O)c(CN(C)C)c12,8,-5,0,7,30*,2
COC(=O)c1ccccc1NC(=O)c1ccc2c(c1)OCCO2,-4,-12,1,-8,-8,·
CCOC(=O)c1c(/N=C/c2cc(OC)cc([N+](=O)[O-])c2O)sc(C)c1C,6,12,4,5,1,·
CC(C)CCN1C(=O)c2cccc3c(N)ccc(c23)C1=O,14,14,158*,-2,50*,62*
Cc1[nH]c2ccc(-c3n[nH]c(=S)n3-c3ccccc3)cc2c1C,-3,0,17,2,-7,·
CN(CC(=O)Nc1c(Cl)cccc1Cl)C(=O)C1CC(=O)N(Cc2ccccc2)C1 (stereo unspecified),-3,6,-3,-7,-12,·
CC(OC(=O)c1ccccc1C(=O)N(C)c1ccccc1)C(=O)Nc1ccccc1[N+](=O)[O-] (stereo unspecified),5,1,3,8,-3,·
CC1(C)CC(=O)C2=C(C1)NC1=C(C(=O)c3ccccc31)C2c1cc([N+](=O)[O-])ccc1O (stereo unspecified),15,32,6,5,49*,66*
Oc1ccc(NC(=S)N=Nc2c(O)[nH]c3ccc(Br)cc23)cc1,8,9,-4,-2,30*,33*
COc1ccc(-c2c(Cc3ccccc3)nc(NC(=O)c3ccccc3)n2Cc2ccccc2)cc1,2,·,-8,·,-2,·
COc1ccccc1-n1c(SC)nc2c(sc(=S)n2-c2ccccc2)c1=O,-2,-4,2,0,10,·
Cc1[nH]c2c(ccc3ccccc32)c1C1C(CCN)C1(C)C (stereo unspecified),4,24,1,-9,30*,47*
O=C1NC(=Nc2ccc(Cl)cc2)/C(=C/c2ccco2)S1,2,5,14,-4,-49,·
Fc1ccc(-c2ccc3c(c2)C2CC3CCN2)cc1 (stereo unspecified),-2,6,-2,3,-5,·
